Results from PubChem BioAssay AID638 (SRMLSC, 2007).
Among all 1,300 compounds or so, about 65 (5%) were called active.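 Rule for the calls: active = growth inhibition reaching a set limit at one or more tested doses; inactive = the rest.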 Only a sample is shown. Measured potencies and affinities stand elsewhere.

Experiment: wild-type E. coli BW25113 antibacterial activity – OD615, dose response (AID 638)
Conditions: at 100 µM (top of the series) unless noted
Outline: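 Assay system: E. coli BW25113 wild type; buffer or medium: Kanamycin-supplemented LB broth; signal: optical density (absorbance) at 615 nm; controls: chloramphenicol 30 µM control; doses: compound concentration series; times: bacterial exposure to compound 20 h at 37 °C; evaluation: IC50 from 4-parameter logistic, bounds fixed 0–100%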
With Cn1c(=O)c2c(nc(N3CCCCCC3)n2Cc2cccc3ccccc23)n(C)c1=O the growth inhibition was -1.26% (inactive). In the case of CCn1cc(C(=O)O)c(=O)c2cnc(N3CCN(C(=O)Nc4ccccc4)CC3)nc21, the growth inhibition is reported as 5.93% (inactive). For CC1CCCCN1S(=O)(=O)c1ccc(C(=O)Nc2nnc(-c3cccs3)o2)cc1 (stereo not given), the growth inhibition was 2.23% (inactive). With N#Cc1cn(CCOc2ccccc2F)c2ccccc12 the growth inhibition was -0.93% (inactive). With CCOC(=O)Cc1c(C)nc2c(-c3cccc(Br)c3)c[nH]n2c1=O the growth inhibition was 7.94% (inactive). For O=C1c2ccccc2C(O)(Cc2ccccc2)N1C1CCCCC1 (stereo not given), the growth inhibition was -0.01% (inactive). In the case of CCOC(=O)C1=C(C)NC(SCC(=O)Nc2cc(C)on2)=C(C#N)C1c1cccs1 (stereo not given), the growth inhibition is reported as 3.97% (inactive). With CC(C)Cn1c(=O)c(C(=O)Nc2cnccn2)c(O)c2ccccc21 the growth inhibition was 16.1% (inactive). In the case of CC1=C(C(=O)OCC(C)C)C(c2cc3c(cc2Br)OCO3)NC(=O)N1C (stereo not given), the growth inhibition is reported as 12.5% (inactive). In the case of O=C(Nc1nnc(-c2ccc(Cl)cc2)o1)c1ccccc1Br, the growth inhibition is reported as 5.98% [at 50 µM] (inactive). For CSc1nc2ccc(NS(=O)(=O)c3ccc4c(c3)OCCO4)cc2s1, the growth inhibition was -7.17% (inactive). For COc1ccc(-c2nnc(SCc3cc(C)cc(C)c3)o2)cc1, the growth inhibition was -1.05% (inactive). For O=C(Nc1nc2ccccc2n1CCOc1ccc(Cl)cc1)c1ccco1, the growth inhibition was 3.35% (inactive). With N#CC1=C(SCC(=O)NC23CC4CC(CC(C4)C2)C3)NC(=O)C(C#N)C12CCCCC2 (stereo not given) the growth inhibition was 18.1% (active). With N#Cc1c(NC(=O)c2ccc(Br)o2)n(-c2ccccc2)c2nc3ccccc3nc12 the growth inhibition was -13.4% (inactive). With CC(C)(C)C1CCC2(CC1)C(C#N)=C(SCC(=O)NC1CCCCC1)NC(=O)C2C#N (stereo not given) the growth inhibition was 12.2% (inactive). For O/N=C(\c1ccc(Cl)cc1)c1cc2ccccc2o1, the growth inhibition was 8.62% (inactive). For O=C(OC1CCc2ccccc2C1=O)c1ccccc1O (stereo not given), the growth inhibition was 9.44% (inactive). For Cc1ccc(NC(=O)N2CCC(c3nc4c(nnn4Cc4cccc(Cl)c4)c(=O)[nH]3)CC2)cc1, the growth inhibition was -0.39% (inactive). With O=C(NCc1ccco1)C(c1cccs1)N(C(=O)C1COc2ccccc2O1)c1cccc(O)c1 (stereo not given) the growth inhibition was 1.03% (inactive).
